# From PubChem BioAssay
# A selection: hits, their analogues and other compounds. The true share with any hit is near 2.5%.
# SENP1 inh: SENP1 (human) catalytic domain inhibition | recombinant SENP1 catalytic domain, CyPet-SUMO1-YPet FRET cleavage | inhibition, % at 10 µM | 360,000 tested, 0.21% active | AID 624204;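 active means inhibition at least 30% at 10 µM, raw YFP signal under a set limit, fluorescence ratio 0.5 to 1.5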
# Target sequence (Q9P0U3 419-644 limits assumed): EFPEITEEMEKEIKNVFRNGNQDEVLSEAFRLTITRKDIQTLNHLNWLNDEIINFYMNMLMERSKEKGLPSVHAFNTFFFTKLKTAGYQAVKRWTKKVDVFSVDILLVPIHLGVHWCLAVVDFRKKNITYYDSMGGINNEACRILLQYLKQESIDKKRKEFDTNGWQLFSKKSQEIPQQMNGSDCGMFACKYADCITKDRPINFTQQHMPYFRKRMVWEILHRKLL
#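 Material: hSENP1 catalytic domain, recombinant; medium: Tris pH 8 with BME, BSA, NP40 and catalase; compound: single concentration of 10 µM compound, 0.5% DMSO final; technique: FRET read of cyan and yellow fluorescence; timing: 50 min enzyme reaction, room temperature, light-protected; reagent: SFCypet-SUMO1-SFYpet substrate at 25 nM; control set: no-enzyme low, enzyme-DMSO high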
# SENP8 block-1: blocks the human protease SENP8 | Q96LD8 | purified SENP8, Z-RLRGG-aminoluciferin cleavage, luminescence | inhibition, % at 10 µM | 330,000 tested, 1.2% active | AID 2540; in the data active means inhibition above about 50%
# Target sequence (Q96LD8 whole entry, looked up): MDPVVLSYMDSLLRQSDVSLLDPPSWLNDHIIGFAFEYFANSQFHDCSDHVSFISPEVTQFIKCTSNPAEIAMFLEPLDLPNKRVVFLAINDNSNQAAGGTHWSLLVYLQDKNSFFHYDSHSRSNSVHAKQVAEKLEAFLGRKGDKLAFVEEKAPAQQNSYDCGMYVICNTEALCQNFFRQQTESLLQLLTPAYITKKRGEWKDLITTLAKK
# SENP7 inh: SENP7 protease inhibition | recombinant SENP7, Z-RLRGG-aminoluciferin luminescence, 40 min | inhibition, % at 5 µM | 330,000 tested, 1.5% active | AID 434973;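 active means inhibition above about 50% at the single test dose, limit read from the data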
# SENP6 inh: blocks the human protease SENP6. 330,000 tested, 1.8% active. AID 2599. Q9GZR1. inhibition, % at 10 µM. Recombinant SENP6 catalytic domain, aminoluciferin luminescence;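 active means inhibition above about 50% at the single tested dose, limit read from the data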
# SENP8 block-2: blocks human SENP8 cleavage of Nedd8 substrate. 360,000 tested, 0.64% active. Q96LD8. AID 602440. inhibition, % at 20 µM. recombinant SENP8, Nedd8 substrate fluorescence; in the data active means inhibition mostly above about 40%, no sharp cut-off; inactive means mostly below about 27%
# SENP8 conf: human SENP8 inhibition, confirmed; shares compounds with SENP7 inh; Recombinant SENP8, Z-RLRGG-aminoluciferin luminescence, 60 min; inhibition, % at 12.5 µM; 6,200 tested, 40% active;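 active means mean inhibition across replicates above about 50%, limit read from the data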
# SENP6 conf: confirmation of human SENP6 protease inhibitors. shares compounds with SENP7 inh. recombinant SENP6, Z-RLRGG-aminoluciferin luminescence. inhibition, % at 12.5 µM. 6,200 tested, 58% active. AID 488915
# SENP7 confirm: human SENP7 inhibition, confirmed. inhibition, % at 12.5 µM. recombinant SENP7, Z-RLRGG-aminoluciferin luminescence, 40 min. AID 488917. 6,200 tested, 69% active. shares compounds with SENP7 inh
# Casp3 select: selectivity test for SENP inhibitors: human caspase-3 inhibition; shares compounds with SENP7 inh; purified caspase-3, Z-DEVD-aminoluciferin luminescence, 60 min; inhibition, % at 12.5 µM; 6,200 tested, 60% active; AID 488918;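 active means mean inhibition above about 50%, limit read from the data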
# SENP luc ctr: luminescence interference (SENP counter-screen) | inhibition, % at 12.5 µM | shares compounds with SENP7 inh | 6,200 tested, 39% active | AID 488919 | Pre-incubated SENP8/Z-RLRGG-aminoluciferin, luciferase luminescence interference;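 active means mean inhibition above about 50% when retested at one dose, limit read from the data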
# Hits are given with their value; n = inactive; x = no result shown.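 How the source made its calls, unless noted: active means mean inhibition above about 50% in the one-dose retest (limit read from the data); inactive means the rest.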
SMILES,SENP1 inh,SENP8 block-1,SENP7 inh,SENP6 inh,SENP8 block-2,SENP8 conf,SENP6 conf,SENP7 confirm,Casp3 select,SENP luc ctr
COc1ccc(/C=C2\CC/C(=C\c3ccc(OC)c(OC)c3)C2=O)cc1OC,n,n,n,n,n,x,x,x,x,x
CCCC(=O)Nc1ccc2oc(-c3cncc(Br)c3)nc2c1,n,n,n,n,n,x,x,x,x,x
CC(=O)OC(C(=O)Nc1nccs1)c1ccccc1 (stereo not given),n,n,n,n,n,x,x,x,x,x
CCCCOc1ccc(/C=C2/Sc3ccccc3C2=O)cc1,n,76,71,n,n,n,n,n,n,n
CC(C)(C)c1ccc(NC(=O)C2CCCN(c3cnccn3)C2)cc1 (stereo not given),n,n,n,n,n,x,x,x,x,x
Cc1ccc(SC2=C(Sc3ccc(C)cc3)C(=O)c3ccccc3C2=O)cc1,n,n,n,62.1,n,n,n,n,n,n
CC1=NN(c2ccccc2)C(=O)/C1=C/c1cccc(C)c1,n,n,52,n,70,n,n,n,n,n
CNC(=O)Nc1ccccc1C(=O)NCc1ccccc1,n,n,n,n,n,x,x,x,x,x
CC(C)(C)c1ccc(-c2nc3cc(N)ccc3o2)cc1,n,73.6,78.2,82.8,n,n,84.1,94.6,n,77.4
CC(C)(C)NC(=S)Nc1ccc(Nc2ccccc2)cc1,n,n,50,n,n,n,n,n,n,n
COc1ccc(C(=O)Nc2ccc(Cl)c(Cl)c2)c(OC)n1,n,n,51,n,n,n,n,n,n,n
Cc1[nH]n(C(N)=S)c(=O)c1N=Nc1cccc(C(F)(F)F)c1,n,81,n,79,n,n,n,n,n,n
CN(C)c1ccc(C=c2c3ccccc3n3c2c2ccccc2[n+]3C)cc1,n,x,x,x,n,x,x,x,x,x
Cc1ccccc1-c1nc2cc(Cl)ccc2o1,n,58,81,n,n,n,69,94,n,n
COc1ccc(-c2cn3cc(C)ccc3n2)cc1Br,n,81.7,85.9,91.4,n,n,86.9,99.2,85.9,n
CCC(C)[C@H](NC(=O)Nc1ccc(S(N)(=O)=O)cc1)C(=O)O (stereo not given in full),n,n,n,n,n,x,x,x,x,x
CCc1nc2ccc(C(=O)NCc3ccc4c(c3)OCO4)cn2c1N(C)Cc1cccs1,n,x,x,x,n,x,x,x,x,x
O=C(O)c1cccc(NC(=O)c2ccccc2NC(=O)c2cccs2)c1,n,x,x,x,n,x,x,x,x,x
Cc1cccc(C)c1NC(=O)C(c1ccccc1)N1CCN(c2ccc(C(F)(F)F)cn2)CC1 (stereo not given),n,x,x,x,n,x,x,x,x,x
COc1ccccc1N(C)c1cc2c(c3c1ccn3C)C1CCC2O1 (stereo not given),n,x,x,x,n,x,x,x,x,x
c1ccc(-n2ncc3c(N4CCCCC4)ncnc32)cc1,n,85,84,84,n,86,84,96,86,84
Cc1nn2c(=O)cc(COC(=O)c3c(F)cccc3Cl)nc2s1,n,n,n,n,n,x,x,x,x,x
Cc1cccc(C)c1NC(=O)CN(C)C(=O)C(c1ccccc1)c1ccccc1,n,n,91,n,n,n,n,n,n,n
N#Cc1sc2nc(C3CC3)cc(-c3ccccc3)c2c1N,n,n,n,n,n,x,x,x,x,x
CC1=NN(c2ccc(C)cc2)C(=O)/C1=C/c1ccc(-c2cc([N+](=O)[O-])ccc2O)o1,n,n,n,n,n,x,x,x,x,x
COC(=O)c1cc(S(=O)(=O)N2CCN(c3ccc(C(C)=O)cc3)CC2)cn1C,n,n,n,n,n,x,x,x,x,x
CC(=O)OCC(=O)C1(O)CCC2C3CC(C)C4=CC(=O)C=CC4(C)C3C(O)CC21C (stereo not given),n,x,x,x,n,x,x,x,x,x
